ChEMBL document CHEMBL1139082, “A potent and orally active HIV-1 integrase inhibitor” (Bioorg Med Chem Lett, 2007)
pIC50: −log10 of the molar value. Converted amounts (≈) assume the structure as drawn. The source made the active and inactive calls. No cut-off for these calls is given here.

Experiments:
[1] = tested on: Human immunodeficiency virus 1; experiment: Antiviral activity against HIV1 3B in MT4 cells assessed as decrease in HIV1 p24 core antigen in presence of normal human serum; format: functional; conditions: Human immunodeficiency virus 1, 3B
In short: (§1)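 MT-4 human T-lymphoid cells infected with HIV-1 IIIb, cultured with increasing inhibitor concentrations; readout is the decrease in p24 core antigen. IC95 is the concentration giving 95% inhibition of viral growth versus control. Line 1 used 10% fetal bovine serum; line 2 used 50% normal human serum. n ≥ 2; lower limit ~7 nM; SD ~2-fold.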

[2] = tested on: Human immunodeficiency virus 1; experiment: Antiviral activity against HIV1 3B in MT4 cells assessed as decrease in HIV1 p24 core antigen in presence of FBS; format: functional; conditions: Human immunodeficiency virus 1, 3B; in short: as §1
[3] = Partition coefficient, log P at pH 7.4; format: physicochemical; conditions: octanol/water
In short: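 Octanol/buffer partition measured by HPLC at each compound's maximum absorbance. Log P = log[(octanol area × octanol dilution)/(buffer area × buffer dilution)].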

[4] = species: Homo sapiens; experiment: Protein binding in human plasma by ultrafiltration method; conditions: read-out: PB (converted)
[5] = molecular target: Human immunodeficiency virus type 1 integrase (Human immunodeficiency virus 1, UniProt Q7ZJM1); experiment: Inhibition of HIV1 recombinant integrase catalyzed strand transfer activity
[6] = Clearance in rhesus monkey at 1 mg/kg, iv; format: ADME, organism-based, Macaca mulatta; design: dose 1 mg/kg, route intravenous; conditions: in vivo
In short: (§2)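 Dog and rhesus monkeys were given sodium salt intravenously at 1 mg/kg, dissolved in DMSO. Half-life (h) and clearance (mL/min/kg) were derived from plasma concentrations after iv dosing.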

[7] = Solubility at pH 7.4 by equilibrium solubility assay; format: physicochemical; conditions: buffer
In short: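 Crystalline drug was suspended in 10 mM sodium phosphate, pH 7.4, and equilibrated at room temperature for 5 days. Aliquots were centrifuged 15,000 rpm for 15 min. Solution concentration was measured by HPLC at days 2 and 5 and taken as solubility.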

[8] = tested on: Human immunodeficiency virus 1; experiment: Antiviral activity against HIV1 with integrase […] mutant; format: functional, organism-based
In short: (§3)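 HIV-1 carrying site-directed integrase mutations (mutations first seen in serial cell-culture passage under integrase inhibitors) tested in cell culture. Activity is expressed as fold loss in efficacy relative to wild-type virus.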

[9] = Half life in rhesus monkey at 1 mg/kg, iv; format: ADME, organism-based, Macaca mulatta; design: dose 1 mg/kg, route intravenous; conditions: in vivo; in short: as §2
[10] = Half life in rat at 2 mg/kg, iv; format: ADME, organism-based; design: dose 2 mg/kg, route intravenous; conditions: in vivo
In short: (§4)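 Rats received the sodium salt intravenously at 2 mg/kg, dissolved in DMSO. Half-life (h) and clearance (mL/min/kg) were derived after iv administration.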

[11] = Half life in dog at 1 mg/kg, iv; format: ADME, organism-based, Canis lupus familiaris; design: dose 1 mg/kg, route intravenous; conditions: in vivo; in short: as §2
[12] = tested on: Human immunodeficiency virus 1; experiment: Antiviral activity against HIV1 with integrase T66l/M154l mutant; format: functional, organism-based; in short: as §3
[13] = Oral bioavailability in rhesus monkey at 1 mg/kg; format: ADME, organism-based, Macaca mulatta; conditions: in vivo
In short: (§5)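 Sodium salt was ground and given orally at 1 mg/kg to dogs and rhesus monkeys as a 0.5% aqueous methylcellulose suspension. Percent bioavailability was taken after oral administration.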

[14] = Clearance in rat at 2 mg/kg, iv; format: ADME, organism-based; design: dose 2 mg/kg, route intravenous; conditions: in vivo; in short: as §4
[15] = Oral bioavailability in rat at 10 mg/kg; format: ADME, organism-based; conditions: in vivo
In short: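 Sodium salt was ground and given orally to rats at 10 mg/kg as a 1% aqueous methylcellulose solution/suspension. Percent bioavailability was taken after oral administration.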

[16] = Oral bioavailability in dog at 1 mg/kg; format: ADME, organism-based, Canis lupus familiaris; conditions: in vivo; in short: as §5
[17] = tested on: Human immunodeficiency virus 1; experiment: Antiviral activity against HIV1 with integrase N155S mutant; format: functional, organism-based; in short: as §3
[18] = tested on: Human immunodeficiency virus 1; experiment: Antiviral activity against HIV1 with integrase V151l mutant; format: functional, organism-based; in short: as §3
[19] = tested on: Human immunodeficiency virus 1; experiment: Antiviral activity against HIV1 with integrase F121Y mutant; format: functional, organism-based; in short: as §3
[20] = tested on: Human immunodeficiency virus 1; experiment: Antiviral activity against HIV1 with integrase T125K mutant; format: functional, organism-based; in short: as §3
[21] = tested on: Human immunodeficiency virus 1; experiment: Antiviral activity against HIV1 with integrase T66l/S153Y mutant; format: functional, organism-based; in short: as §3
[22] = Clearance in dog at 1 mg/kg, iv; format: ADME, organism-based, Canis lupus familiaris; design: dose 1 mg/kg, route intravenous; conditions: in vivo; in short: as §2
[23] = tested on: Plasma; experiment: Fraction unbound in human plasma after 30 mins by ultracentrifugation method; format: ADME, cell-free; conditions: 0.5 h
In short: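 14C-labelled compound was spiked into human plasma (pH 7.4) at final 1, 5 and 20 µM and incubated 30 min at 37 °C. Ultracentrifugation at 180,000g, 37 °C, overnight (~18 h). Supernatant aliquots were counted by liquid scintillation with quench correction; fu (%) = dpm in protein-free fraction / dpm in original plasma × 100.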

Human immunodeficiency virus type 1 integrase, sequence (Q7ZJM1 whole entry): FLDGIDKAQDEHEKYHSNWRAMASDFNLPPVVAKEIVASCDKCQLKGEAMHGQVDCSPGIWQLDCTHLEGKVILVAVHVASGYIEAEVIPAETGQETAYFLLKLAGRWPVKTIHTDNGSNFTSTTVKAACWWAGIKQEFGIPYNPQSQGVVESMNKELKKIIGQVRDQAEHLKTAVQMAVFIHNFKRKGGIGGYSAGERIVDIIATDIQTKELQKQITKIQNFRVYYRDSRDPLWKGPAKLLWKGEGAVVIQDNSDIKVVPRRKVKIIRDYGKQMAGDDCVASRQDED

Row | Structure (SMILES) | IC95 [1] | IC95 [2] | logD [3] | fraction unbound [4] | pIC50 [5] | other results
1 | CN(C)C(=O)c1cc(F)ccc1CNC(=O)c1nc(N2CCCCS2(=O)=O)c2cccnc2c1O | 63 nM | 23 nM | 1 | 0.1 | 6.96 | –
2 | CNC(=O)Cc1ccccc1CNC(=O)c1nc(N2CCCCS2(=O)=O)c2cccnc2c1O | 438 nM | 109 nM | 1 | 0.08 | 8.15 | –
3 | O=C(NCc1ccc(F)cc1)c1nc(N2CCCCS2(=O)=O)c2cccnc2c1O | 102 nM | 15 nM | 2.1 | – | – | clearance [6]: 6.6 mL/min/kg; Solubility [7]: 0.21 µg/mL (≈ 0.488 µM); Activity [8]: Active; half-life [9]: 0.7 h; half-life [10]: 1.2 h; half-life [11]: 2.9 h; Activity [12]: Active; bioavailability [13]: 51%; clearance [14]: 2.8 mL/min/kg; bioavailability [15]: 41%; bioavailability [16]: 24%; Activity [17]: Active; Activity [18]: Active; Activity [19]: Active; Activity [20]: Active; Activity [21]: Active; clearance [22]: 2 mL/min/kg
4 | CNC(=O)c1cc(F)ccc1CNC(=O)c1ncc2cccnc2c1O | 1040 nM | – | 1.4 | 0.02 | 7.29 | –
5 | O=[14C](NCc1ccc(F)cc1)c1nc(N2CCCCS2(=O)=O)c2cccnc2c1O | – | – | – | – | – | Activity [23]: 1.5%
6 | O=C(NCc1ccc(F)cc1)c1ncc2cccnc2c1O | 5000 nM | – | 2.4 | 0.01 | – | –
7 | CNC(=O)c1cc(F)ccc1CNC(=O)c1nc(N2CCCCS2(=O)=O)c2cccnc2c1O | 16 nM | 7 nM | 1.6 | 0.08 | 8.00 | clearance [6]: 18.3 mL/min/kg; solubility thermodynamic [7]: 2.3 µg/mL (≈ 4.72 µM); Activity [8]: Active; half-life [9]: 1.4 h; half-life [10]: 1.2 h; half-life [11]: 1.8 h; Activity [12]: Active; bioavailability [13]: 23%; clearance [14]: 8.6 mL/min/kg; bioavailability [15]: 45%; bioavailability [16]: 65%; Activity [17]: Active; Activity [18]: Active; Activity [19]: Active; Activity [20]: Active; Activity [21]: Active; clearance [22]: 2.8 mL/min/kg
8 | CN(C)S(=O)(=O)c1cc(F)ccc1CNC(=O)c1nc(N2CCCCS2(=O)=O)c2cccnc2c1O | 94 nM | 16 nM | 1.9 | 0.03 | 7.52 | –
9 | O=C(NCc1ccccc1)c1nc(N2CCCCS2(=O)=O)c2cccnc2c1O | 1000 nM | 125 nM | 1.9 | – | 8.00 | –
10 | CNS(=O)(=O)c1cc(F)ccc1CNC(=O)c1nc(N2CCCCS2(=O)=O)c2cccnc2c1O | 125 nM | < 8 nM | 1.9 | 0.01 | 7.35 | –
11 | CNC(=O)c1cc(F)ccc1CN[14C](=O)c1nc(N2CCCCS2(=O)=O)c2cccnc2c1O | – | – | – | – | – | Activity [23]: 15%
12 | CN(C)C(=O)Cc1ccccc1CNC(=O)c1nc(N2CCCCS2(=O)=O)c2cccnc2c1O | 1000 nM | 167 nM | 1 | 0.06 | 7.85 | –
